The test system of data set [1] is Mus musculus. Kind of data set: Anticonvulsant activity in Kunming mouse assessed as protection against maximal electroshock-induced seizure at 30 mg/kg, ip. Also on record: dose 30 mg/kg. It counts as functional, organism-based. The procedure, abridged:
(§1)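 Mice held on a 12-h light/dark cycle at 23 ± 2 °C with free food and water. Compounds were given ip as suspensions in aqueous Tween 80 (3% v/v, 0.9% NaCl) at 0.05 mL/20 g body weight. The maximal electroshock test was scored as number of animals protected over number tested.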
(Protection in the maximal electroshock model is a classic sign of anticonvulsant action.)

The subject of data set [2] is Mus musculus. Nature of the data set: Anticonvulsant activity in Kunming mouse assessed as protection against maximal electroshock-induced seizure at 100 mg/kg, ip. The class given is functional, organism-based. Details: dose 100 mg/kg. The procedure, abridged: as §1
Data set [3] concerns Mus musculus. Nature of the data set: Antidepressant activity in Kunming mouse assessed as decrease in immobility time at 100 mg/kg, ip measured for last 4 mins of 6 mins test after 30 mins post dose by forced swimming test relative to control. The class given is functional. Details: scale not given: the % may be the effect or the level left. Conditions: route intraperitoneal. The procedure, abridged:
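Mice were dosed ip with compounds at 100 mg/kg, suspended in 3% Tween 80 in 0.9% NaCl (0.05 mL/20 g); controls got 3% aqueous Tween 80. After 30 min each mouse was placed in a water-filled cylinder (water depth 10 cm, 23–25 °C) for 6 min. Upright floating with only slight movements was scored as immobility, timed over the last 4 min. Mean ± S.E.M., n = 8.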

The test system of data set [4] is Mus musculus. Nature of the data set: Anticonvulsant activity in Kunming mouse assessed as protection against maximal electroshock-induced seizure at 300 mg/kg, ip. The class given is functional, organism-based. Also on record: dose 300 mg/kg. Summed up: as §1
Data set [5] deals with Mus musculus. Nature of the data set: Toxicity in Kunming mouse assessed as increase in locomotor activity at 100 mg/kg, ip administered 60 mins prior to test measured for 3 mins by open-field test. It counts as organism-based. Also on record: dose 100 mg/kg, route intraperitoneal. Conditions: in vivo, 0.05 h. The procedure, abridged: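 Open-field exploratory activity was recorded for 3 min, starting 60 min after ip dosing in 3% Tween 80/0.9% NaCl vehicle. Counts were taken for locomotion (line crossings), rearing (standing on hind legs) and grooming, and compared with a vehicle control group.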

Activity calls are given as the source filed them. The calls are words filed in the database; no cut-off is given here.

On to `Nc1cccc(Oc2nc3ccsc3c3nnnn23)c1`, for which the outcome in the data set on Mus musculus [1] and with Mus musculus [2] was inactive. Moreover, the Activity with Mus musculus [3] turned out to be 27.59%.

As to `Fc1cccc(Oc2nc3ccsc3c3nnnn23)c1`, the outcome in the data set with Mus musculus [1], in the data set on Mus musculus [4] and in the data set on Mus musculus [2] was inactive. Besides, the Activity with Mus musculus [3] is 25.73%.

Consider `COc1ccccc1Oc1nc2ccsc2c2nnnn12`, for which the outcome in the data set with Mus musculus [1], in the data set with Mus musculus [4] and in the data set with Mus musculus [2] was inactive. Besides, in the data set on Mus musculus [3], the Activity came out at 26.05%.

For the molecule `Fc1ccc(Oc2nc3ccsc3c3nnnn23)cc1`, the result in the data set on Mus musculus [1], with Mus musculus [4] and in the data set on Mus musculus [2] was inactive. Moreover, the Activity with Mus musculus [3] worked out at 18.18%.

In the case of `Clc1ccc(Oc2nc3ccsc3c3nnnn23)cc1`, the result in the data set on Mus musculus [1], with Mus musculus [4] and with Mus musculus [2] was inactive. The Activity in the data set with Mus musculus [3] turned out to be 35.63%.

For `Clc1ccccc1Oc1nc2ccsc2c2nnnn12`, the outcome in the data set on Mus musculus [1], in the data set on Mus musculus [4] and in the data set on Mus musculus [2] was inactive. Further, the Activity with Mus musculus [3] was 40.17%.

Regarding `Clc1cccc(Oc2nc3ccsc3c3nnnn23)c1`, the outcome in the data set on Mus musculus [1], in the data set on Mus musculus [4] and with Mus musculus [2] was inactive. Moreover, the Activity in the data set with Mus musculus [3] was found to be 15.42%.

Take `c1cnc2c(Oc3nc4ccsc4c4nnnn34)cccc2c1`: the outcome in the data set with Mus musculus [1], in the data set with Mus musculus [4] and with Mus musculus [2] was inactive. Further, in the data set with Mus musculus [3], the Activity was determined as 23.62%.

`c1ccc(Oc2nc3ccsc3c3nnnn23)cc1`: the result in the data set on Mus musculus [1] and with Mus musculus [2] was inactive. For the same molecule, the Activity with Mus musculus [3] came to 26.46%.

With `Cc1ccccc1Oc1nc2ccsc2c2nnnn12`, the outcome with Mus musculus [1], in the data set on Mus musculus [4] and with Mus musculus [2] was inactive. In the data set with Mus musculus [3], the Activity came to 36.44%.

Consider `Cc1ccc(Oc2nc3ccsc3c3nnnn23)cc1`, for which the outcome in the data set with Mus musculus [1], in the data set with Mus musculus [4] and with Mus musculus [2] was inactive. For the same molecule, in the data set on Mus musculus [3], the Activity was found to be 36.6%.

In the case of `COc1ccc(Oc2nc3ccsc3c3nnnn23)cc1`, the result in the data set with Mus musculus [1], in the data set on Mus musculus [4] and in the data set on Mus musculus [2] was inactive. The Activity in the data set with Mus musculus [3] is on record as 46.18%.

In the case of `Clc1ccc(Oc2nc3ccsc3c3nnnn23)c(Cl)c1`, the outcome with Mus musculus [1], with Mus musculus [4] and in the data set on Mus musculus [2] was inactive. Besides, the Activity in the data set with Mus musculus [3] is given as 51.62%; in the data set on Mus musculus [5] it was “Non-toxic”.

As to `CNCCC(Oc1ccc(C(F)(F)F)cc1)c1ccccc1` (stereo not drawn) [FLUOXETINE], in the data set with Mus musculus [3], the Activity was found to be 58.09%.

On to `Cc1cccc(Oc2nc3ccsc3c3nnnn23)c1`, for which the outcome with Mus musculus [1], in the data set on Mus musculus [4] and with Mus musculus [2] was inactive. The Activity in the data set on Mus musculus [3] was 39.04%.

Take `c1ccc2c(Oc3nc4ccsc4c4nnnn34)cccc2c1`: the outcome with Mus musculus [1], in the data set with Mus musculus [4] and in the data set with Mus musculus [2] was inactive. Also, the Activity with Mus musculus [3] was 9.25%.

For the molecule `COc1cccc(Oc2nc3ccsc3c3nnnn23)c1`, the outcome in the data set with Mus musculus [1], in the data set with Mus musculus [4] and with Mus musculus [2] was inactive. The Activity in the data set with Mus musculus [3] was determined as 37.41%.

`FC(F)(F)c1ccc(Oc2nc3ccsc3c3nnnn23)cc1`: the outcome in the data set on Mus musculus [1], in the data set on Mus musculus [4] and with Mus musculus [2] was inactive. The Activity in the data set with Mus musculus [3] was 25.16%.

Turning to `Nc1ccccc1Oc1nc2ccsc2c2nnnn12`, in the data set on Mus musculus [1], the outcome was inactive. For the same molecule, the result with Mus musculus [4] was Active. The Activity in the data set with Mus musculus [3] stood at 22.8%.

For `Fc1ccccc1Oc1nc2ccsc2c2nnnn12`, the result in the data set on Mus musculus [1], in the data set on Mus musculus [4] and in the data set on Mus musculus [2] was inactive. In addition, the Activity in the data set with Mus musculus [3] is reported as 9.33%.

`Brc1ccc(Oc2nc3ccsc3c3nnnn23)cc1`: the result in the data set on Mus musculus [1] was inactive. Besides, in the data set on Mus musculus [4], the result was Active. For the same molecule, in the data set on Mus musculus [3], the Activity is on record as 10.06%.

Source of the values: ChEMBL document CHEMBL2086227, “Synthesis and evaluation of anticonvulsant and antidepressant activities of 5-alkoxytetrazolo[1,5-c]thieno[2,3-e]pyrimidine derivatives” (Eur J Med Chem, 2012).
